Measurements collected from several papers.
Cell line: HCT-116
Effect on: cell growth or viability

With Cc1nc(N(Cc2ccccc2)c2ccc3c(c2)/C(=C/c2ccccc2)C(=O)N3Cc2ccccc2)c2ccccc2n1 (mixture of isomers) the IC50 was 980 nM (MTT).
The IC50 of C=C(F)C(=O)N1CCN(c2nc(OC[C@@H]3CCCN3C)nc3c2CCN(c2cccc4cccc(Cl)c24)C3)C[C@@H]1CC#N is reported as > 1000 nM (ATP luminescence; 3D culture).
With COc1nc(NCc2cn(-c3ccc(NC(=O)c4ccc(Br)cc4)cc3)nn2)nc(OC)n1 the IC50 was 56.6 nM (MTT; 72 h).
The IC50 of COc1ccc(-c2cc(-c3ccc(OC)cc3)c3c(=O)n(C)c(=O)n(C)c3n2)cc1 is reported as 11600 nM (MTT; 48 h).
For COc1nc(NCc2cn(-c3ccc(NC(=O)c4ccc(C(F)(F)F)cc4)cc3)nn2)nc(OC)n1, the IC50 was 39.9 nM (MTT; 72 h).
For Cc1nc(NC(=O)N2CCC[C@H]2C(N)=O)sc1-c1ccnc(C(C)(C)C(F)(F)F)c1, the IC50 was 4340 nM (MTT).
Cc1nc2ccc(CN(C)c3ccc(C(=O)N[C@@H](CCC(=O)O)C(=O)O)s3)cc2c(=O)[nH]1 has an IC50 of 1070 nM (MTT; 48 h).
COc1nc(NCc2cn(-c3ccc(C(N)=O)cc3)nn2)nc(OC)n1 has an IC50 of 79.7 nM (MTT; 72 h).
The IC50 of Cc1nc(Nc2ccc3c(c2)/C(=C/c2ccccc2)C(=O)N3C)c2ccccc2n1 is reported as 21400 nM (MTT).
With Cc1ccc(-c2cc(-c3ccc(Cl)cc3)c3c(=O)[nH]c(=O)[nH]c3n2)cc1 the IC50 was 5440 nM (MTT; 48 h).
